Screening results from PubChem BioAssay.
Hits are enriched below; roughly 3.6% of the tested compounds scored in any of these assays.
GRIN3A LBD mod – NR3A (human) ligand-binding domain modulation. Tm shift relative to glycine control, % at 25 µM. 2.5% of 340,000 active. NR3A LBD differential scanning fluorimetry, Tm shift; 0% = protein alone, 100% = glycine-bound protein. AID 1259313;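 active means melting temperature shift of at least 10% of the positive control shift, at one fixed dose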
ATG4B inhibitor – ATG4B (human) cysteine protease inhibition | inhibition, % at 8.33 µM | ATG4B cleavage of LC3-PLA2, NBD-HPC fluorescence, 1 h | 0.51% of 340,000 active | Q9Y4P1; in the data active means inhibition above about 40%
Target sequence (Q9Y4P1 whole entry, looked up): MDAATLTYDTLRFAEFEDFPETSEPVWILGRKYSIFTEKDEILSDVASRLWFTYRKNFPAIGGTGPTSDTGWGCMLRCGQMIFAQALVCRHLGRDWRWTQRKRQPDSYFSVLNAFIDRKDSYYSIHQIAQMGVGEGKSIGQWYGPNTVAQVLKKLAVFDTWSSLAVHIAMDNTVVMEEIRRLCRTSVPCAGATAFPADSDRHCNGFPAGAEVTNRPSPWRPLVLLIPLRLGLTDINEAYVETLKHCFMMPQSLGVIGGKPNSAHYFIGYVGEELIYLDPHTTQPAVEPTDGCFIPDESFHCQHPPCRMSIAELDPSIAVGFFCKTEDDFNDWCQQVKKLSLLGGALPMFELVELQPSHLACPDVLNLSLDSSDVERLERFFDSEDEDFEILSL
SENP1 inh – SENP1 (human) catalytic domain inhibition; Q9P0U3; recombinant SENP1 catalytic domain, CyPet-SUMO1-YPet FRET cleavage; inhibition, % at 10 µM; 0.21% of 360,000 active; AID 624204;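 active means inhibition at least 30% at 10 µM, raw YFP signal under a set limit, fluorescence ratio 0.5 to 1.5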;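 further: 0% = enzyme with DMSO and 100% = no enzyme wells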
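Test system: hSENP1 catalytic domain, recombinant; Amount: 20 pM final SENP1 enzyme; Medium: Tris pH 8 buffer plus EDTA, NaCl, BME, BSA, NP40, catalase; Schedule: 50 min enzyme reaction, room temperature, light-protected; Technique: FRET fluorescence in CFP and YFP emission channels; Controls: no-enzyme wells low, DMSO-plus-enzyme wells high control.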
NadD block – inhibitors of Staphylococcus aureus NadD; purified NadD enzyme, colorimetric absorbance read-out; inhibition, % at 20 µM; 0.78% of 360,000 active; AID 602399; in the data active means inhibition above about 26%
UCH37 inh – inhibitors of human deubiquitinating enzyme UCH37. 0.33% of 330,000 active. purified proteasome/UCH37, Ub-AMC cleavage fluorescence. inhibition, % (test concentration not listed). Q9Y5K5;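 active means mean inhibition over replicate wells above about 20%, limit read from the data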;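 further: 0% = compound-free wells with enzyme and 100% = wells lacking proteasome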
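Test system – human UCH37 enzyme supplied as purified proteasome complex · Incubation – 30 min preincubation with enzyme, 25 min cleavage at room temperature · Detection – AMC fluorescence from Ub-AMC cleavage, excitation 355 nm, emission 460 nm · Benchmarks – no-proteasome wells (full inhibition) and compound-free wells (no inhibition)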
The depositor's hits bear a star; · = no result shown.

SMILES	GRIN3A LBD mod	ATG4B inhibitor	SENP1 inh	NadD block	UCH37 inh
COc1ccc(CCN2C(=O)c3[nH]nc(-c4ccccc4O)c3C2c2cccc(Cl)c2)cc1 (stereo not drawn)	15.2*	7.5	1.2	25.9	1.9
CCCCCCC(=O)N=Nc1c(O)[nH]c2ccc([N+](=O)[O-])cc12	9.8	-0.1	1.4	5.0	1.1
O=C(CNC(=O)c1cccs1)NN=Cc1ccccc1[N+](=O)[O-]	·	·	·	·	2.6
CC(=NNC(=O)c1ccc(C)s1)c1cccc(NC(=O)COc2ccc(Cl)cc2Cl)c1	·	·	·	·	-8.5
CC(C)(C)CC(C)(C)c1ccc(O)c(Cc2ccc(Cl)cc2Cl)c1	11.5*	0.1	2.8	4.6	·
CCCCc1ccc(CC2S/C(=C(\C#N)C(=O)N3CCOCC3)N(c3ccccc3)C2=O)cc1 (stereo not drawn)	-1.5	-15.8	33.5*	-2.2	0.3
COc1ccc(-[n+]2c(C)cc(/C=C3\Sc4ccccc4N3C)cc2C)cc1	-3.6	·	-25.3	3.4	23.7*
CN1C(=S)N(c2cccnc2)C(=O)/C1=C\c1ccc(N(C)C)cc1	-1.4	-3.0	61.0*	-1.3	12.0
CCSc1nc(=S)cc(C)[nH]1	10.3*	-8.2	3.1	-6.6	5.0
CN1/C(=C/C(=O)c2nc(S(C)(=O)=O)ncc2Cl)C(C)(C)c2ccccc21	-0.8	-0.1	41.9*	-3.2	·
Nc1c(Cl)ncnc1NN=Cc1cccc(O)c1	·	·	·	·	17.6
CN(N=C/C=C/c1ccccc1)C1=NS(=O)(=O)c2ccccc21	·	·	·	·	-8.4
CN(C)c1ccc(C=c2c3ccccc3n3c2c2ccccc2[n+]3C)cc1	-3.0	28.7	-123.7	54.1*	·
O=C(Cn1c(=O)n(Cc2ccco2)c(=O)c2c3c(sc21)CCCCC3)c1ccccc1	-0.5	32.1	-3.3	35.5*	5.4
COc1ccc(C=NNC(=O)c2cc(C34CC5CC(CC(C5)C3)C4)[nH]n2)cc1OC	·	·	·	·	-0.2
CCn1cc2nc(SCC(=O)Nc3ccc(OC)c(OC)c3)n(Cc3ccc(OC)cc3)c(=O)c2n1	13.9*	-8.5	-0.1	-8.5	4.1
CC(C(=O)NN=Cc1ccc(N(C)C)c(Br)c1)N(c1ccccc1)S(C)(=O)=O (stereo not drawn)	·	·	·	·	1.4
CCOC(=O)c1sc(NC(=O)c2ccc(Cl)s2)cc1C	18.4*	-5.8	-0.3	6.9	-111.6
COc1cc(C=NNC(=O)C(=O)/C=C2\NC(C)(C)Cc3ccccc32)ccc1O	·	·	·	·	6.9
Cc1cccc(C)c1NC(=O)CNC(=O)c1cn(-c2ccccc2)nc1-c1ccccc1	-3.6	-6.6	-1.4	-1.4	-1.3
O=[N+]([O-])c1ccc(/C=C/C2=NN(c3ccccc3)C(c3ccco3)C2)cc1 (stereo not drawn)	263.1*	4.2	38.3	11.1	9.9
NS(=O)(=O)c1ccc(NC(=O)/C=C/c2ccc(S(=O)(=O)NCc3ccco3)cc2)cc1	38.5*	-17.1	0.4	1.9	3.6
Cc1c(N2C(=O)/C(=C\c3ccc(N(C)C)cc3)N(C)C2=S)c(=O)n(-c2ccccc2)n1C	-1.3	-2.7	69.3*	1.6	19.9
CCNC(=O)COc1ccc(C=NNC(=O)c2cccnc2)cc1OC	·	·	·	·	5.1
Cc1ccc(-n2[nH]c(C)c(C=C3C=Nc4ccccc43)c2=O)cc1C	·	·	·	·	8.1
SMILES	GRIN3A LBD mod	ATG4B inhibitor	SENP1 inh	NadD block	UCH37 inh
CSc1ncc(Cl)c(C(=O)Nc2ccc(S(=O)(=O)Nc3nccc(C)n3)cc2)n1	12.6*	-2.4	-0.5	-4.6	5.7
NC(=O)c1ccccc1NC(=O)Nc1ccc(F)c(Cl)c1	32.8*	-4.9	2.8	-1.3	-14.7
COc1ccc(N2Cc3ccccc3C2=NC(=O)Nc2ccccc2)cc1	·	·	·	·	-37.2
CC1CN(CCc2ccccc2)C(C)CC1=NO (stereo not drawn)	·	·	·	·	2.7
CCOC(=O)c1sc(NC(=O)c2cc(-c3ccccc3)nc3ccccc23)c(C#N)c1C	24.3*	-3.5	20.3	38.5*	5.5
CC(=O)c1ccc(NC(=O)CN2C(=O)/C(=C/C(C)=C/c3ccccc3)SC2=S)cc1	8.2	1.7	-7.8	30.7*	3.0
CC1(C)C=Cc2c(ccc3c2OC[C@H](c2ccc(O)cc2O)C3)O1	18.8*	8.9	3.3	-8.9	·
C/C(=N\NC(=O)c1c(Cl)cnn1C)c1ccc(NC(=O)c2ccc(Br)o2)cc1	14.2*	-4.2	1.6	-2.3	·
O=C(NNc1nc2ccccc2s1)Nc1ccc(F)cc1	-12.8	-2.6	-31.6	2.7	·
Cc1onc(-c2ccccc2)c1-c1nnc(COC(=O)c2ccc(F)cc2)o1	·	·	3.5	-2.5	·
O=C(O)c1cc(N/N=C/c2c[nH]c3ccccc23)ccc1Cl	21.7*	3.7	-35.0	8.9	·
